Bioassay records: PubChem BioAssay, The Scripps Research Institute Molecular Screening Center
M5 antag = human M5 muscarinic receptor antagonists, primary screen, CHO cells, Fluo-8 calcium fluorescence; CHO-hM5 cells, ACh EC80; inhibition, % at 3 µM; 360,000 tested, 0.59% active; Muscarinic acetylcholine receptor M5 (Homo sapiens), P08912;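 active = inhibition above a per-plate cutoff, the mean of that plate's test compounds plus 3 SD, cut at about 27% in these data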;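 note: 0% = acetylcholine EC80 with DMSO and 100% = DMSO without agonist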
Target sequence (P08912 whole entry, looked up): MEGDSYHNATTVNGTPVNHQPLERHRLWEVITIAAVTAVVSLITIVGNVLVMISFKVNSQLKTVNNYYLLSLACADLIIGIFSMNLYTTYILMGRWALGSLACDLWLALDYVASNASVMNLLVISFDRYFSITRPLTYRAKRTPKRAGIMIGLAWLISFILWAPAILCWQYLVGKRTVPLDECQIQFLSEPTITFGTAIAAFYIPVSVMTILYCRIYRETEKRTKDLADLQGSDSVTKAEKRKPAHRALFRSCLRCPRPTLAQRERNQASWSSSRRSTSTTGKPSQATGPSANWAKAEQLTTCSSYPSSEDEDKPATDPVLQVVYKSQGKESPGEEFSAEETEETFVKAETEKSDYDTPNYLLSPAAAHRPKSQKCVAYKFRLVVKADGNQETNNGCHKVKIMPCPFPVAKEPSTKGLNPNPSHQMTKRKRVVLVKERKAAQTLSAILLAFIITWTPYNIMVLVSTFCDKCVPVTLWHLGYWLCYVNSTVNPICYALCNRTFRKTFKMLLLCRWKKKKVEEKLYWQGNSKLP
M4 PAM = human M4 muscarinic receptor positive allosteric modulators, primary screen, CHO-K1 cells, Fluo-8 calcium fluorescence; Muscarinic acetylcholine receptor M4 (Homo sapiens), P08173; CHO-K1 hM4/Gqi5, ACh EC20; 0% = ACh EC20, 100% = maximal ACh; activation, % at 3 µM; 360,000 tested, 0.4% active; AID 624126, 2012;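 active = activation above its plate's cutoff, the mean activation of sample wells plus 3 SD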
CHRM5 PAM = human M5 muscarinic receptor positive allosteric modulators, primary screen, CHO-K1 cells, Fluo-8 calcium fluorescence. Muscarinic acetylcholine receptor M5 (Homo sapiens), P08912. CHO-K1 hM5, ACh EC20 PAM; 0% = ACh EC20, 100% = ACh EC100. activation, % at 3 µM. 360,000 tested, 0.3% active. AID 624038, 2012;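 active = activation above the run cutoff, the mean activation of all test compounds plus 3 SD, cut at about 18% in these data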
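Assay system – human M5 receptor in CHO-K1 cells · Read-out – % activation, ACh-normalized · Technique – Fluo-8 calcium fluorescence · Dosing – single-point, 3 µM nominal · Incubation – Fluo-8 loading 80 min at 37 °C plus 30 min room temperature · Repeats – singlicate, one well per test compound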
M4 antag = human M4 muscarinic receptor antagonists, primary screen, CHO cells, Fluo-8 calcium fluorescence; AID 624125, 2012; 360,000 tested, 0.73% active; CHO-hM4 cells, ACh EC80; inhibition, % at 3 µM;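 active = inhibition above its plate's cutoff, the mean inhibition of sample wells plus 3 SD, cut at about 27% in these data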;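 note: 0% = acetylcholine EC80 with DMSO and 100% = DMSO without agonist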
CHRM4 agonist = human M4 muscarinic receptor agonists, primary screen, CHO-K1 cells, Fluo-8 calcium fluorescence. Muscarinic acetylcholine receptor M4 (Homo sapiens), P08173. CHO-K1 hM4/Gqi5; vehicle 0%, full acetylcholine response 100%. 360,000 tested, 0.14% active. activation, % at 3 µM;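 active = activation above the run mean over all test wells plus 3 SD, cut at about 32% in these data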;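 note: peak over basal fluorescence ratio per well then scaled between controls; 0% = DMSO wells and 100% = acetylcholine at EC100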
CHRM5 agonist = human M5 muscarinic receptor agonists, primary screen, CHO-K1 cells, Fluo-8 calcium fluorescence; CHO-K1 hM5 cells; 0% DMSO wells, 100% maximal acetylcholine response; 360,000 tested, 0.19% active; activation, % at 3 µM; AID 624037, 2012;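 active = activation above the run's mean over test compounds plus 3 SD, cut at about 23% in these data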;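 note: signal is peak over basal fluorescence ratio across the kinetic read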
Starred values were filed as active, the others as inactive; ! = a repeat was not active. Only some compounds are listed: those with a hit (about 1.9% of all), similar ones and a draw of the others.

SMILES	M5 antag	M4 PAM	CHRM5 PAM	M4 antag	CHRM4 agonist	CHRM5 agonist
Cc1ccc(NC(=S)NCCSc2ccc(Cl)cc2)cc1	17	-28	-33	36*	8	-15
Cc1cccc(N=NC(=S)NNc2cccc(C)c2)c1	8	-1	-4	3	-1	-10
CC(C)CNC(=S)N1CCC(Cc2ccccc2)CC1	-1	-5	-4	-7	4	1
CN(C)CCCNCCCNC(=O)c1ccccn1	9	4	0	4	1	-4
CC1CC1C(=O)N1CCN(S(=O)(=O)c2cc(C(F)(F)F)cc(C(F)(F)F)c2)CC1 (centres undefined)	-4	1	-1	6	1	7
CC(=O)NC(=S)Nc1ccc(NC(=S)NC(=O)/C=C/c2ccco2)cc1	11	34*	10	-19	1	25*
CNCCCC12CCC(c3ccccc31)c1ccccc12	33*!	-18	-18	28*!	9	2
Fc1cc(Cl)ccc1Nc1nc(NCc2ccccc2)nc2ccsc12	-1	-7	-3	6	1	1
COC(=O)[C@]12CCCCC=C1N(Cc1ccco1)C(=O)[C@H](CC(=O)NCc1cccc(C(F)(F)F)c1)C2	6	3	-5	-5	3	4
Cc1ccc(NC(=O)N2CCc3ccccc3C2)c(C)c1	3	19*	6	-10	2	-6
CCCCNC(=O)c1nc(C2CCN(S(=O)(=O)c3ccc(S(C)(=O)=O)cc3)CC2)oc1-c1ccccc1	30*	-18	-19	11	14	-4
Cc1ccc(CNC(=O)CCc2nc3ccccc3c(=O)[nH]2)cc1	-10	-3	36*	2	0	-5
O=C(NC(=O)N1CCN(C(c2ccccc2)c2ccccc2)CC1)c1ccccc1	16	-35	-31	30*	0	-16
CC(C)(C)N(CC#CCC(O)(c1ccccc1)c1ccccc1)CCO	8	-14	6	-4	1	-17
CCN(CC)CCNC(=O)C1c2ccccc2Oc2ccccc21	59*	-18	-18	37*	1	-8
O=C(/C=C/c1ccccc1)NC(NC(=S)Nc1ccc(Cl)cc1)C(Cl)(Cl)Cl (centres undefined)	15	-6	-31	10	8	-3
Cc1ccc2cc(CN(Cc3ccc4c(c3)OCO4)Cc3nnnn3Cc3ccco3)c(=O)[nH]c2c1C	-2	23*	7	-3	3	-3
COCC(=O)NNS(=O)(=O)c1ccccc1[N+](=O)[O-]	14	4	20*	0	1	0
CC(C)OC(=O)n1c(=S)oc2ccccc21	3	7	-3	2	0	0
O=C(c1ccc(F)cc1)N1CCN2C(=O)c3ccccc3C12c1ccc(Cl)cc1 (centres undefined)	47*	-14	-18	7	-1	-11
Cc1cc(C(c2ccc(O)cc2)c2cc(C)c(O)cc2C)c(C)cc1O	7	-7	-1	8	30	37*
OCC1(Cc2ccccc2)CCN(Cc2ccc(-c3ccco3)cc2)CC1	12	-20	-8	30*	2	-14
CC(C)CC1OC(C)Cc2[nH][nH]c(=O)c21 (centres undefined)	2	2	-2	-1	1	2
COc1ccc(-c2nn(-c3ccccc3)cc2C(=O)O)cc1	0	4	0	-3	1	3
CCCOC(=O)c1ccc(NC(=O)CSC2=Nc3ccccc3C3CC=NN23)cc1 (centres undefined)	2	38*	6	14	1	1
SMILES	M5 antag	M4 PAM	CHRM5 PAM	M4 antag	CHRM4 agonist	CHRM5 agonist
Nc1c(-c2ccc(Cl)cc2)cnn1-c1cccc([N+](=O)[O-])c1	33*	-10	-19	11	2	-6
CCC1(CC)NC(=O)N(CC(=O)OCC(=O)Nc2cc(C)ccc2C)C1=O	1	18*	0	-13	1	-1
COc1ccc([C@@H]2CC=C(C(=O)O)[C@H](c3ccccc3F)N2S(=O)(=O)c2ccccc2C)cc1	-5	-1	20*	1	0	4
COc1ccccc1NC(=O)C(C)N1C(=O)c2ccccc2C1=O (centres undefined)	-5	2	13	-7	2	2
Cc1ccc(-c2nc(C=Nc3ccccc3)c(O)o2)cc1	-14	1	-2	-5	2	-7
CCn1c(=NC(=O)C2COc3ccccc3O2)sc2c(OC)ccc(OC)c21 (centres undefined)	5	-21	-3	36*	-2	-2
C/C(=N\Nc1ncnc2sc(C)c(C)c12)c1ccccn1	-22	5	22*	-17	2	-1
COc1ccc(-n2ncc3c(N4CCC(C)CC4)ncnc32)cc1	4	4	-6	-7	0	2
CN1CCN(c2ncccc2S(=O)(=O)N2CCCCC2)CC1	99*	-14	-15	69*	0	-11
CCNc1nc(CN2CCCCC2)nc2scc(-c3ccccc3)c12	2	-19	-8	27*	3	-8
O=C(CCN1C(=O)S/C(=C/c2ccc(F)cc2)C1=O)Nc1ccc(O)c(C(=O)O)c1	4	-1	-4	10	1	-3
N#Cc1ccccc1OCC(=O)Nc1nnc(C2CC2)s1	6	6	6	-5	0	0
CSc1ccccc1C(=O)C1CCCN(C(=O)CCN2CCCO2)C1 (centres undefined)	-10	0	-1	-9	2	-3
Nc1cc(=O)[nH]c(SCC(=O)NCCC2=CCCCC2)n1	-1	-2	4	10	2	-2
